Test results published in ChEMBL document CHEMBL1139904, “2-hydroxy-N-arylbenzenesulfonamides as ATP-citrate lyase inhibitors” (Bioorg Med Chem Lett, 2007).
Each block holds one compound with its values, some of them ahead of it.

Tests used:
ATP-citrate synthase = target: T1, ATP-citrate synthase (Homo sapiens, UniProt P53396); experiment: Inhibition of human recombinant ATP-citrate lyase
T1 sequence (P53396 whole entry): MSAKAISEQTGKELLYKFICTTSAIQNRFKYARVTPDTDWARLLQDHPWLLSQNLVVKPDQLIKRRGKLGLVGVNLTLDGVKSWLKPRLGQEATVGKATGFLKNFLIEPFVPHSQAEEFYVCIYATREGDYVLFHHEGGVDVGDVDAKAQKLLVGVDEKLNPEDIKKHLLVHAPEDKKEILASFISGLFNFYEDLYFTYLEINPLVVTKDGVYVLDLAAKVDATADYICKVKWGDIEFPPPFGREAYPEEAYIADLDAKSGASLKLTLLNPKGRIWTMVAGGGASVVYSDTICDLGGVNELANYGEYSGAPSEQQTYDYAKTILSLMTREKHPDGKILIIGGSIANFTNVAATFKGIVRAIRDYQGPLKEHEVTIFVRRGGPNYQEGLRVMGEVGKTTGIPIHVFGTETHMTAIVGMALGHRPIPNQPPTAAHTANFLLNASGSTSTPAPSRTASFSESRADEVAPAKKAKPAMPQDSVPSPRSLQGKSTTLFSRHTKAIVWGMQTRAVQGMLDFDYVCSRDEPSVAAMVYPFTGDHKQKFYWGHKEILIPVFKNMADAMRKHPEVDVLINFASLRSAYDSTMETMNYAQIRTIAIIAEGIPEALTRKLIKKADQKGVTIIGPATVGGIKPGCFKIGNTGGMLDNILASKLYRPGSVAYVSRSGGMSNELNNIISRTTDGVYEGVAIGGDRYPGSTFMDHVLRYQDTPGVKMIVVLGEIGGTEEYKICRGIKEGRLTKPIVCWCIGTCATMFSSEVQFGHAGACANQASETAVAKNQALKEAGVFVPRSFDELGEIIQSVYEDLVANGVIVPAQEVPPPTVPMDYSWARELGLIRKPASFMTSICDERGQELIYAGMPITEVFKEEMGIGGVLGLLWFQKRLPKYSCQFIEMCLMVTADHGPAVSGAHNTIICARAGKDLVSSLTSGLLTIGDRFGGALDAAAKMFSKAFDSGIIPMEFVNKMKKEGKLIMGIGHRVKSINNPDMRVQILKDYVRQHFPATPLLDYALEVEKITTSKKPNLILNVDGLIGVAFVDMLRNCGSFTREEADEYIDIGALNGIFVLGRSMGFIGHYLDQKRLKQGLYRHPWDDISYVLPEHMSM
Outline: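 Recombinant human ACL enzyme assay; values are at least two separate measurements.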

HepG2 [1] = experiment: Inhibition of total lipid synthesis HepG2 cells assessed as incorporation of [14C]total lipids after 6 hrs; type: functional, cell-based; conditions: Homo sapiens, HepG2, 6 h
Outline: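 HepG2 cells incubated 6 h after compound addition, with [14C]-alanine present for the final 4 h; label incorporation into total lipid measured.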

[2] = Oral bioavailability in mouse at 10 mg/kg; type: ADME, organism-based; conditions: in vivo
Outline: (§1)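 Mice dosed at 10 mg/kg both iv and po; vehicle 10% ethanol, 45% water, 45% PEG-400. Standard PK parameters derived: oral bioavailability, half-life, Cmax (po), Tmax (po), total body clearance.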

[3] = Half life in mouse at 10 mg/kg, iv and po; type: ADME, organism-based; set-up: dose 10 mg/kg, route oral; conditions: in vivo; outline: as §1
[4] = Cmax in mouse at 10 mg/kg, po; type: ADME, organism-based; set-up: dose 10 mg/kg, route oral; conditions: in vivo; outline: as §1
Mus musculus [5] = experiment: Increase in food consumption in high-fat diet C57BL/6 mouse at 10 mg/kg; type: functional
Outline: (§2)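 Eight-week-old C57BL/6 mice (~30 g), five per group. High-fat diet (30% coconut oil, 45% sucrose) admixed with compound to give 10 or 100 mg/kg/day, versus high-fat and normal-chow controls, for 34 days. Food intake and body weight tracked; plasma lipids and fasting glucose assessed weekly. Lipid/glucose changes expressed as % reduction versus high-fat controls at day 29.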

Mus musculus [6] = experiment: Increase in food consumption in normal fat diet C57BL/6 mouse at 10 mg/kg; type: functional
Mus musculus [7] = experiment: Reduction of cholesterol level in high-fat diet C57BL/6 mouse at 10 mg/kg; type: functional; set-up: scale not given: the % may be the effect or the level left; outline: as §2
Mus musculus [8] = experiment: Reduction of cholesterol level in high-fat diet C57BL/6 mouse at 100 mg/kg; type: functional; set-up: scale not given: the % may be the effect or the level left; outline: as §2
Mus musculus [9] = experiment: Reduction of triglycerides in high-fat diet C57BL/6 mouse at 10 mg/kg; type: functional; set-up: scale not given: the % may be the effect or the level left; outline: as §2
Mus musculus [10] = experiment: Reduction of triglycerides in high-fat diet C57BL/6 mouse at 100 mg/kg; type: functional; set-up: scale not given: the % may be the effect or the level left; outline: as §2
Mus musculus [11] = experiment: Reduction of fasting plasma glucose level in C57BL/6 mouse at 10 mg/kg; type: functional; set-up: scale not given: the % may be the effect or the level left; outline: as §2
Mus musculus [12] = experiment: Reduction of fasting plasma glucose level in C57BL/6 mouse at 100 mg/kg; type: functional; set-up: scale not given: the % may be the effect or the level left; outline: as §2
Mus musculus [13] = experiment: Reduction of body weight gain in high-fat diet C57BL/6 mouse at 10 mg/kg after 29 days; type: functional; set-up: scale not given: the % may be the effect or the level left; outline: as §2
Mus musculus [14] = experiment: Reduction of body weight gain in high-fat diet C57BL/6 mouse at 100 mg/kg after 29 days; type: functional; set-up: scale not given: the % may be the effect or the level left; outline: as §2
Acetyl-CoA carboxylase 2 = Acetyl-CoA carboxylase 2 (Homo sapiens, UniProt O00763); experiment: Inhibition of human ACC2
Acetyl-CoA carboxylase 2, sequence (O00763 whole entry): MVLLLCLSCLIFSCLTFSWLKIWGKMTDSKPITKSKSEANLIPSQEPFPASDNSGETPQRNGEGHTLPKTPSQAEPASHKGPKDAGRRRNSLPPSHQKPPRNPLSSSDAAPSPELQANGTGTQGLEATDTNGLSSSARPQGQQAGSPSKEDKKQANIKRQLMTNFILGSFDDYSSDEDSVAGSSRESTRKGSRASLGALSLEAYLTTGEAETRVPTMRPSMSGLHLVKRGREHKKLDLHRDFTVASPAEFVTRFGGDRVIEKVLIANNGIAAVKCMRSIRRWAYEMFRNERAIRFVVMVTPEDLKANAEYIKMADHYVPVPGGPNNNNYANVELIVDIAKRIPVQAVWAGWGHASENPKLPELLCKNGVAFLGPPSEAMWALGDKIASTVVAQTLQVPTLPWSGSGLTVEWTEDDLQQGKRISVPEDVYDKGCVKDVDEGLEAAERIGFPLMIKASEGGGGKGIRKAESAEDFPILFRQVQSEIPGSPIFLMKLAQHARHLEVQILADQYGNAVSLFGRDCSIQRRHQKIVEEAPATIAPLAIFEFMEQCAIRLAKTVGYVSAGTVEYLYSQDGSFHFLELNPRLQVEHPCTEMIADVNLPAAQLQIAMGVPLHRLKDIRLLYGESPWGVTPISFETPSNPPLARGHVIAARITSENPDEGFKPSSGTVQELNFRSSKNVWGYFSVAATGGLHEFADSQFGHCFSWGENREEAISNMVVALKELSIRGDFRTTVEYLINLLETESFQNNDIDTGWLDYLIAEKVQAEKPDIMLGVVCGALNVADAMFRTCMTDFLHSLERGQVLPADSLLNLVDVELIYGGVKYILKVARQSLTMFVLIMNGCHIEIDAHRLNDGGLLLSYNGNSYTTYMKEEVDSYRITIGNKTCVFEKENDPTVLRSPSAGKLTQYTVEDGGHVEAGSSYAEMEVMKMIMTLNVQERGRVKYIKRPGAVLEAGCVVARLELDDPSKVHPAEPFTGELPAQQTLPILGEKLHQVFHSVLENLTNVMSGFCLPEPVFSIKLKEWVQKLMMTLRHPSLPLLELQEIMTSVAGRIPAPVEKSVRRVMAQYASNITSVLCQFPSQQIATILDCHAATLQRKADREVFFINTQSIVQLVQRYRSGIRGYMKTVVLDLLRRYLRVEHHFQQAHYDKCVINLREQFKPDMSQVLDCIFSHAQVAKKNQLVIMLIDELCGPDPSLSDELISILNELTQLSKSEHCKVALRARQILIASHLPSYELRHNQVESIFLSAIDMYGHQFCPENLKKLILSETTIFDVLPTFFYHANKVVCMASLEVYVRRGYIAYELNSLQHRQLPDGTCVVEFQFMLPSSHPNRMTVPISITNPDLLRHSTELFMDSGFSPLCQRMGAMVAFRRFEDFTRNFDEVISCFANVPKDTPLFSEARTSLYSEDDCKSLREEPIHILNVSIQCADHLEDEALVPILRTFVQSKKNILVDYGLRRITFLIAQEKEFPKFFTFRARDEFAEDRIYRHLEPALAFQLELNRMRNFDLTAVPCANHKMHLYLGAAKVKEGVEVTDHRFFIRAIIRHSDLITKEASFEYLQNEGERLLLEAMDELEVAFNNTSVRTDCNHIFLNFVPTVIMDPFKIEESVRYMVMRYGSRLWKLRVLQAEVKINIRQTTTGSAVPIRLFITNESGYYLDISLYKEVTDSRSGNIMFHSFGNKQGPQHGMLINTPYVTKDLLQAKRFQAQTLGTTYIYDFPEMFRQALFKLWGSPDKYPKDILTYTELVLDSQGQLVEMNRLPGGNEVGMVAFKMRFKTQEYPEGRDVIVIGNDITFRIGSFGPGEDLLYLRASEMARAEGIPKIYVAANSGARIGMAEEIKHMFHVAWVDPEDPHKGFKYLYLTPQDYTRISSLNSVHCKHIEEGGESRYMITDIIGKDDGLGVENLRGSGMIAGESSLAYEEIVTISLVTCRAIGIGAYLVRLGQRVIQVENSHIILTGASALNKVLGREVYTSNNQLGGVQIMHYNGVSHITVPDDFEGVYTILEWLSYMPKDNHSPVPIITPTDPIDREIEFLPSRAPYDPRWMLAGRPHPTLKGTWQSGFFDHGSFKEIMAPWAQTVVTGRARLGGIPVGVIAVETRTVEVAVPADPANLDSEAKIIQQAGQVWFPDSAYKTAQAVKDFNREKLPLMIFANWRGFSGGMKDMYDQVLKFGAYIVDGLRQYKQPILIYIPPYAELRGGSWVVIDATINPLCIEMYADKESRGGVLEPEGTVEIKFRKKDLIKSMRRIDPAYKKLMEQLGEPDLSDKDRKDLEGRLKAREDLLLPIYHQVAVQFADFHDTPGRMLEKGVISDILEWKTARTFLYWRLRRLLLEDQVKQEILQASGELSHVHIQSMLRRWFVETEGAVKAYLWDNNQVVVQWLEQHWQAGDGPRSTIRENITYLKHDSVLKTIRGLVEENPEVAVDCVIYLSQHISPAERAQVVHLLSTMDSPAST

Acetyl-CoA carboxylase 1 = Acetyl-CoA carboxylase 1 (Homo sapiens, UniProt Q13085); experiment: Inhibition of human ACC1
[15] = Tmax in mouse at 10 mg/kg, po; conditions: in vivo
HepG2 [16] = experiment: Cytotoxicity against HepG2 cells upto 50 uM by Alamar blue assay; conditions: Homo sapiens
Mus musculus [17] = experiment: Reduction of fat in high-fat diet C57BL/6 mouse at 10 mg/kg after 34 days; set-up: scale not given: the % may be the effect or the level left
Mus musculus [18] = experiment: Reduction of fat in high-fat diet C57BL/6 mouse at 100 mg/kg after 34 days; set-up: scale not given: the % may be the effect or the level left

Compound: CC1CCC(C(C)C)C(OC(=O)c2ccccc2NS(=O)(=O)c2cc(Cl)cc(Cl)c2O)C1 (stereo not drawn)
- IC50 (ATP-citrate synthase): 0.37 µM

Compound: O=S(=O)(Nc1cccc(Oc2ccccc2)c1)c1cc(Cl)cc(Cl)c1O
- IC50 (ATP-citrate synthase): 8.1 µM

Compound: O=S(=O)(Nc1c(-c2ccccc2)cc(-c2ccccc2)cc1-c1ccccc1)c1cc(Cl)cc(Cl)c1O
- IC50 (ATP-citrate synthase): 0.19 µM

Compound: O=S(=O)(Nc1cc(F)cc(F)c1)c1cc(Cl)cc(Cl)c1O
- IC50 (ATP-citrate synthase): 7.6 µM

Compound: CC(C)(C)c1cc(NS(=O)(=O)c2cc(Cl)cc(Cl)c2O)cc(C(C)(C)C)c1
- IC50 (ATP-citrate synthase): 1.1 µM

Compound: O=S(=O)(Nc1cc(Cl)cc(Cl)c1)c1cc(Cl)cc(Cl)c1O
- IC50 (ATP-citrate synthase): 2.3 µM

Second part, led by results:

- IC50 (ATP-citrate synthase): 5.6 µM
Compound: CC(C)(C)c1ccc(C(C)(C)C)c(NS(=O)(=O)c2cc(Cl)cc(Cl)c2O)c1

- IC50 (ATP-citrate synthase): 10.9 µM
Compound: CC(=O)N(C)c1ccc(NS(=O)(=O)c2cc(Cl)cc(Cl)c2O)cc1

- IC50 (ATP-citrate synthase): 0.34 µM
Compound: O=C(OC/C=C\c1ccccc1)c1ccccc1NS(=O)(=O)c1cc(Cl)cc(Cl)c1O

- IC50 (ATP-citrate synthase): 6.9 µM
Compound: CCCCCCc1ccc(NS(=O)(=O)c2cc(Cl)cc(Cl)c2O)cc1

- IC50 (ATP-citrate synthase): 0.15 µM
Compound: O=C(O)C[C@@](O)(C(=O)O)[C@H](O)C(=O)O

- IC50 (ATP-citrate synthase): 2.1 µM
Compound: O=C(O)C[C@@](O)(C[C@H](O)CCCCCCc1ccc(Cl)cc1Cl)C(=O)O

- IC50 (ATP-citrate synthase): 0.13 µM
- IC50 (HepG2 [1]): 8 µM
- bioavailability [2]: 55%
- half-life [3]: 2.1 h
- Cmax [4]: 13 µM
- IC50 (Acetyl-CoA carboxylase 2): 12 µM
- IC50 (Acetyl-CoA carboxylase 1): 6 µM
- Tmax [15]: 0.5 h
Compound: COc1ccc(-c2ccccc2)cc1NS(=O)(=O)c1cc(Cl)cc(Cl)c1O
- Activity (Mus musculus [5]): 3.2 g/day
- Activity (Mus musculus [6]): 4 g/day
- Activity (Mus musculus [7]): -9%
- Activity (Mus musculus [8]): -19%
- Activity (Mus musculus [9]): -26%
- Activity (Mus musculus [10]): -26%
- Activity (Mus musculus [11]): -48%
- Activity (Mus musculus [12]): -32%
- Activity (Mus musculus [13]): 7.2%
- Activity (Mus musculus [14]): 3%
- Activity (HepG2 [16]): Not toxic
- Activity (Mus musculus [17]): 12.9%
- Activity (Mus musculus [18]): 7.3%
